Data: ChEMBL document CHEMBL4011607 (J Med Chem, 2017)

How the values were obtained:
Rattus norvegicus [1] = test: (§1) Clearance in rat at 0.5 mg/kg, iv; type: ADME, organism-based; settings: in vivo
In short: (§2)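 Rats received 0.5 mg/kg iv as a solution in DMSO. Clearance, half-life and Vdss are taken from the plasma profile. Unbound clearance is total clearance divided by plasma fraction unbound.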

Rattus norvegicus [2] = test: Unbound clearance in rat at 0.5 mg/kg, iv; type: ADME, organism-based; settings: in vivo; in short: as §2
Canis familiaris [3] = test: (§3) Clearance in dog at […], iv; type: ADME, organism-based, Canis lupus familiaris; settings: in vivo; further: dose 0.25 mg/kg
Canis familiaris [4] = test: Unbound clearance in dog at […], iv; type: ADME, organism-based, Canis lupus familiaris; settings: in vivo; further: dose 0.25 mg/kg
Rattus norvegicus [5] = test: (§4) Volume of distribution at steady state in rat at 0.5 mg/kg, iv; type: ADME, organism-based; settings: in vivo; in short: as §2
Canis familiaris [6] = test: (§5) Volume of distribution at steady state in dog at […], iv; type: ADME, organism-based, Canis lupus familiaris; settings: in vivo; further: dose 0.25 mg/kg
Rattus norvegicus [7] = test: (§6) Half life in rat at 0.5 mg/kg, iv; type: ADME, organism-based; settings: in vivo; in short: as §2
Canis familiaris [8] = test: (§7) Half life in dog at […], iv; type: ADME, organism-based, Canis lupus familiaris; settings: in vivo; further: dose 0.25 mg/kg
[9] = Tmax in rat at 10 mg/kg, po; type: ADME, organism-based; settings: in vivo
In short: (§8)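 Single oral dose in solution in 1% Tween 80/2.0% HPMC, 97% water, pH 10 with KOH; rat 10 mg/kg, dog 2 mg/kg. Plasma profile gives AUC, tmax and %F.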

[10] = Tmax in dog at 2 mg/kg, po; type: ADME, organism-based, Canis lupus familiaris; settings: in vivo; in short: as §8
[11] = AUC in rat at 10 mg/kg, po; type: ADME, organism-based; settings: in vivo; in short: as §8
[12] = AUC in dog at 2 mg/kg, po; type: ADME, organism-based, Canis lupus familiaris; settings: in vivo; in short: as §8
[13] = Chemical stability of compound in toluene assessed as racemization at above 100 degC; type: physicochemical
In short: (§9)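 Racemization kinetics of the atropisomer were examined in neutral media (toluene, water) and basic media (NaOH) with heating above 100 °C.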

[14] = Chemical stability of compound in water assessed as racemization at above 100 degC; type: physicochemical; settings: buffer; in short: as §9
[15] = Chemical stability of compound in NaOH assessed as racemization at above 100 degC; type: physicochemical; in short: as §9
[16] = Chemical stability of compound assessed as racemization in presence of HCL at 37 degC after 24 hrs; type: physicochemical; settings: buffer
In short: (§10)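 Racemization of the atropisomer was followed in 10% HCl under two conditions: 37 °C for 24 h and 100 °C for 1 h.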

[17] = Chemical stability of compound assessed as racemization in presence of HCL at 100 degC after 1 hr; type: physicochemical; settings: buffer; in short: as §10
[18] = Oral bioavailability in rat at 10 mg/kg; type: ADME, organism-based; settings: in vivo; in short: as §8
[19] = (§11) Oral bioavailability in dog at 2 mg/kg; type: ADME, organism-based, Canis lupus familiaris; settings: in vivo; in short: as §8
[20] = as §1; type: ADME, organism-based; settings: in vivo; in short: as §2
[21] = as §3; type: ADME, organism-based, Canis lupus familiaris; settings: in vivo
[22] = as §4; type: ADME, organism-based; settings: in vivo, read-out: Vdss; in short: as §2
[23] = as §5; type: ADME, organism-based, Canis lupus familiaris; settings: in vivo, read-out: Vdss
[24] = as §6; type: ADME, organism-based; settings: in vivo; in short: as §2
[25] = as §7; type: ADME, organism-based, Canis lupus familiaris; settings: in vivo
[26] = Intrinsic clearance in rat liver microsomes at 1 uM after 40 mins by LC-MS/MS assay; type: ADME, microsome; settings: read-out: CLH
[27] = Intrinsic clearance in dog liver microsomes at 1 uM after 40 mins by LC-MS/MS assay; type: ADME, Canis lupus familiaris, microsome; settings: read-out: CLH
[28] = Intrinsic clearance in human liver microsomes at 1 uM after 40 mins by LC-MS/MS assay; type: ADME, microsome; settings: read-out: CLH
Rhesus monkey = test: Drug metabolism in iv dosed monkey assessed as racemization after 1 hr; type: ADME, organism-based, Macaca mulatta; settings: in vivo
In short: (§12)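 A related atropisomeric analogue was dosed to preclinical species and checked in vivo for interconversion to the other atropisomer. Monkey iv, 1 h; rat iv, 1 h; dog po, 24 h; mouse po, 12 h.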

Canis familiaris [29] = test: Drug metabolism in po dosed dog assessed as racemization after 24 hrs; type: ADME, organism-based, Canis lupus familiaris; settings: in vivo; in short: as §12
Rattus norvegicus [30] = test: Drug metabolism in iv dosed rat assessed as racemization after 1 hr; type: ADME, organism-based; settings: in vivo; in short: as §12
Mus musculus = test: Drug metabolism in po dosed mouse assessed as racemization after 12 hrs; type: ADME, organism-based; settings: in vivo; in short: as §12
Canis familiaris [31] = test: as §11; type: ADME, organism-based, Canis lupus familiaris; settings: in vivo; in short: as §8
[32] = Chemical stability of compound in 1N NaOH assessed as amide bond hydrolysis at room temperature; type: physicochemical
Plasma = test: Plasma concentration in po dosed capsaicin-induced nociception pain C57BL/6 mouse model administered 4 hrs prior to capsaicin challenge; type: ADME, organism-based; settings: in vivo

A CL (Rattus norvegicus [1]) of 3.17 mL/min/kg, a CL free (Rattus norvegicus [2]) of 917 mL/min/kg and a CL (Canis familiaris [3]) of 0.075 mL/min/kg were found for `COc1cc(-c2cccc(F)c2)c(F)cc1-n1c(=O)ccc2cc(S(=O)(=O)Nc3ccon3)ccc21` (atropisomer P) in this work. For the same compound, the CL free (Canis familiaris [4]) was 33 mL/min/kg, the Vdss (Rattus norvegicus [5]) was 1.8 L/kg and the Vdss (Canis familiaris [6]) was 0.14 L/kg. The t1/2 (Rattus norvegicus [7]) was 2.6 h, the t1/2 (Canis familiaris [8]) was 4 h and the Tmax [9] was 2.7 h. The Tmax [10] was 4 h, the AUC [11] was 65 µM·h and the AUC [12] was 600 µM·h. The Stability [13] was “Unstable”, the Stability [14] was “Unstable” and the Stability [15] was “Unstable”. The Stability [16] was “Stable”, the Stability [17] was “Stable” and the bioavailability [18] was 66%. The bioavailability [19] was 62%.

A clearance [20] of 10.2 mL/min/kg, a CL free (Rattus norvegicus [2]) of 1680 mL/min/kg and a clearance [21] of 0.283 mL/min/kg were found for `COc1cc(-c2ccc(F)c(C)c2)c(F)cc1-n1c(=O)ccc2cc(S(=O)(=O)Nc3ccon3)ccc21` in this work. It also gave a CL free (Canis familiaris [4]) of 56.7 mL/min/kg, a Vd [22] of 1.5 L/kg and a Vd [23] of 0.32 L/kg. For the same compound, the half-life [24] was 1.9 h, the half-life [25] was 14 h and the microsomal CLint at 1 µM [26] was 16 µL/min/mg. For the same compound, the microsomal CLint at 1 µM [27] was < 5 µL/min/mg, the microsomal CLint at 1 µM [28] was 5 µL/min/mg and the Drug metabolism (Rhesus monkey) was “Metabolite_Notdetected”. For the same compound, the Drug metabolism (Canis familiaris [29]) was “Metabolite_Notdetected”, the Drug metabolism (Rattus norvegicus [30]) was “Metabolite_Notdetected” and the Drug metabolism (Mus musculus) was “Metabolite_Notdetected”. For the same compound, the bioavailability [18] was 67%, the bioavailability [19] was 116% and the Stability was “Unstable”.

A clearance [20] of 4 mL/min/kg and a CL free (Rattus norvegicus [2]) of 667 mL/min/kg were found for `COc1cc(C(F)(F)F)ccc1N1CCOc2cc(S(=O)(=O)Nc3nccs3)ccc21` in this work.

A clearance [20] of 8.33 mL/min/kg, a CL free (Rattus norvegicus [2]) of 1670 mL/min/kg and a clearance [21] of 0.583 mL/min/kg were found for `COc1cc(-c2cc(OC)c(-n3c(=O)ccc4cc(S(=O)(=O)Nc5ncccn5)ccc43)cc2F)ccc1Cl` in this work. For the same compound, the CL free (Canis familiaris [4]) was 96.7 mL/min/kg, the Vd [22] was 1.3 L/kg and the Vd [23] was 0.47 L/kg. For the same compound, the half-life [24] was 2.4 h, the half-life [25] was 12 h and the microsomal CLint at 1 µM [26] was 12 µL/min/mg. For the same compound, the microsomal CLint at 1 µM [27] was < 5 µL/min/mg, the microsomal CLint at 1 µM [28] was < 5 µL/min/mg and the bioavailability [18] was 55%. The F (Canis familiaris [31]) was 157%.

With `COc1cc(-c2cccc(F)c2)c(Cl)cc1-n1c(=O)ccc2cc(S(=O)(=O)Nc3ccon3)cnc21` the Stability was “Unstable”.

A clearance [20] of 15.2 mL/min/kg, a CL free (Rattus norvegicus [2]) of 3780 mL/min/kg and a clearance [21] of 0.3 mL/min/kg were found for `COc1cc(-c2cccc(OC(F)F)c2)c(F)cc1-n1c(=O)ccc2cc(S(=O)(=O)Nc3ccon3)ccc21` in this work. The CL free (Canis familiaris [4]) was 43.3 mL/min/kg, the Vd [22] was 2.2 L/kg and the Vd [23] was 0.22 L/kg. The half-life [24] was 1.8 h, the half-life [25] was 11 h and the microsomal CLint at 1 µM [26] was < 5 µL/min/mg. For the same compound, the microsomal CLint at 1 µM [27] was < 5 µL/min/mg, the microsomal CLint at 1 µM [28] was < 5 µL/min/mg and the bioavailability [18] was 30%. It also gave a bioavailability [19] of 54%.

With `COc1cc(C(F)(F)F)ccc1N1C(=O)COc2cc(S(=O)(=O)Nc3nccs3)ccc21` the Stability [32] was “Unstable”.

A clearance [20] of 7 mL/min/kg, a CL free (Rattus norvegicus [2]) of 883 mL/min/kg and a clearance [21] of 0.167 mL/min/kg were found for `COc1cc(-c2cccc(C(F)(F)F)c2)ccc1-n1c(=O)ccc2cc(S(=O)(=O)Nc3ncccn3)ccc21` in this work. For the same compound, the CL free (Canis familiaris [4]) was 12.8 mL/min/kg, the Vd [22] was 2.5 L/kg and the Vd [23] was 0.47 L/kg. It also gave a half-life [24] of 4.6 h, a half-life [25] of 34 h and a microsomal CLint at 1 µM [26] of 12 µL/min/mg. For the same compound, the microsomal CLint at 1 µM [27] was < 5 µL/min/mg, the microsomal CLint at 1 µM [28] was 5 µL/min/mg and the Drug uptake (Plasma) was “Dose-dependent effect”. The bioavailability [18] was 83% and the bioavailability [19] was 79%.
